Key:
Assay type in all cases: functional, cell-based
[1] = tested on: CCRF-CEM; test: Antiproliferative activity against human CCRF-CEM cells by MTT assay
Summary of the method: (§1)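 Exponentially growing cells resuspended in growth medium with serial drug dilutions; viability read by MTT after 96 h at 37 °C, with untreated controls allowed at least three rounds of multiplication. IC50 is the concentration cutting proliferation by 50%, mean ± SD of three independent determinations. Haematological lines were grown in RPMI-1640 with 10% FCS and antibiotics. Solid-tumour lines were grown in their own media with 10% FCS.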

[2] = tested on: WIL2-NS; test: Antiproliferative activity against human WIL-2NS cells by MTT assay; summary of the method: as §1
[3] = tested on: SK-MES-1; test: Antiproliferative activity against human SKMES1 cells by MTT assay; summary of the method: as §1
[4] = Antiproliferative activity against human CRL7065 cells by MTT assay; conditions: CRL-7065; summary of the method: as §1
[5] = tested on: DU-145; test: Antiproliferative activity against human DU145 cells by MTT assay; summary of the method: as §1
[6] = tested on: CCRF-SB; test: Antiproliferative activity against human CCRF-SB cells by MTT assay; summary of the method: as §1
[7] = tested on: SK-MEL-28; test: Antiproliferative activity against human SK-MEL-28 cells by MTT assay; summary of the method: as §1
[8] = tested on: HepG2; test: Antiproliferative activity against human HepG2 cells by MTT assay; summary of the method: as §1
[9] = tested on: MCF7; test: Antiproliferative activity against human MCF7 cells by MTT assay; summary of the method: as §1
[10] = tested on: MT4; test: Antiproliferative activity against human MT4 cells by MTT assay; summary of the method: as §1

| Structure (SMILES) | IC50 [1] [µM] | IC50 [2] [µM] | IC50 [3] [µM] | IC50 [4] [µM] | IC50 [5] [µM] | IC50 [6] [µM] | IC50 [7] [µM] | IC50 [8] [µM] | IC50 [9] [µM] | IC50 [10] [µM] |
| --- | --- | --- | --- | --- | --- | --- | --- | --- | --- | --- |
| Oc1cccc(-c2cc(CN3CC4CCC(C3)N4Cc3ccnc(-c4cccc(O)c4)c3)ccn2)c1 | 14 | 28 | > 100 | > 100 | > 100 | 16 | > 100 | > 100 | > 100 |  |
| CC[C@@]1(O)C(=O)OCc2c1cc1n(c2=O)Cc2cc3ccccc3nc2-1 [CAMPTOTHECIN] | 0.003 | 0.005 | 0.01 | 0.5 | 0.01 | 0.003 | 0.04 | 0.03 | 0.04 | 0.004 |
| Clc1ccc(-c2cc(CN3CC4CCC(C3)N4Cc3ccnc(-c4ccc(Cl)cc4)c3)ccn2)cc1 | 7 | 29 | 12 | > 100 | 9 | 13 | 10 | 9 | 10 |  |
| CC(=O)Nc1ccc(-c2cc(CN3CC4CCC(C3)N4Cc3ccnc(-c4ccc(NC(C)=O)cc4)c3)ccn2)cc1 | 19 | 30 | 22 | > 100 | 42 | 25 | 20 | 30 | 43 | 18 |
| O=[N+]([O-])c1cccc(-c2cc(CN3CC4CCC(C3)N4Cc3ccnc(-c4cccc([N+](=O)[O-])c4)c3)ccn2)c1 | 36 | 63 | 30 | > 100 | 85 | 27 | 31 | 41 | 68 |  |
| c1ccc(CN2CC3CCC(C2)N3)cc1 | > 100 | > 100 | > 100 | > 100 | > 100 | > 100 | > 100 | > 100 | > 100 | > 100 |
| c1ccc(-c2ccc(CN3CC4CCC(C3)N4Cc3ccc(-c4ccccc4)cc3)cc2)cc1 | 7 | 11 | 43 | > 100 | 7 | 6 | 6 | 45 | 84 | > 100 |
| c1ccc2c(CN3CC4CCC(C3)N4Cc3cccc4ccccc34)cccc2c1 | 8 | 7 | 17 | 20 | 80 | 7 | 13 | 18 | 11 |  |
| O=[N+]([O-])c1ccc(-c2cc(CN3CC4CCC(C3)N4Cc3ccnc(-c4ccc([N+](=O)[O-])cc4)c3)ccn2)cc1 | 91 | > 100 | > 100 | > 100 | > 100 | > 100 | > 100 | > 100 | > 100 |  |
| c1ccc2c(c1)ccc1c(CN3CC4CCC(C3)N4Cc3cccc4c3ccc3ccccc34)cccc12 | 6 | 6 | 40 | 69 | 41 | 9 | 30 | 50 | 54 |  |
| COc1cccc(-c2cc(CN3CC4CCC(C3)N4Cc3ccnc(-c4cccc(OC)c4)c3)ccn2)c1 | 11 | 13 | 8 | > 100 | 9 | 12 | 8 | 15 | 15 |  |

From ChEMBL document CHEMBL1144601, “Synthesis and antiproliferative properties of N3/8-disubstituted 3,8-diazabicyclo[3.2.1]octane analogues of 3,8-bis[2-(3,4,5-trimethoxyphenyl)pyridin-4-yl]methyl-piperazine” (Eur J Med Chem, 2007)
